According to ChEMBL document CHEMBL1122194, “Prodrugs of L-cysteine as liver-protective agents. 2(RS)-Methylthiazolidine-4(R)-carboxylic acid, a latent cysteine” (J Med Chem, 1982):

Tests used:
Mus musculus [1] = species on record: Mus musculus; assay: Tested for Protection from Acetaminophen-Induced Liver Necrosis in Mice (18 animals) and the deaths were observed after the 48 hours due to liver necrosis; Death due to hemorrhagic necrosis of the liver; format: functional
Summary of the method: (§1)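 Male Swiss-Webster mice (18–33 g) were randomized and given acetaminophen 750 mg/kg. Protective agents or saline followed 30 min later. Deaths were counted over 48 h with food and water ad libitum, then survivors were killed by cervical dislocation. Livers were formalin-fixed and sectioned, stained with H&E and Gomori reticulum stain, and necrosis was graded 0 to 4+ by Mitchell criteria. Counts pooled up to two independent experiments.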

Mus musculus [2] = species on record: Mus musculus; assay: Tested for Protection from Acetaminophen-Induced Liver Necrosis in Mice, Number of animals(mice) with liver necrosis was determined after 0 hour; format: functional
Mus musculus [3] = species on record: Mus musculus; assay: Tested for Protection from Acetaminophen-Induced Liver Necrosis in Mice, Number of animals(mice) with grade 4+ liver necrosis was determined after 48 hr
Mus musculus [4] = species on record: Mus musculus; assay: Tested for Protection from Acetaminophen-Induced Liver Necrosis in Mice (in 10 animals) and the deaths were observed after the 48 hours due to liver necrosis; format: functional; summary of the method: as §1
Mus musculus [5] = species on record: Mus musculus; assay: Tested for Protection from Acetaminophen-Induced Liver Necrosis in Mice, Number of animals(mice) with grade 2+ liver necrosis was determined after 48 hours
Mus musculus [6] = species on record: Mus musculus; assay: Tested for Protection from Acetaminophen-Induced Liver Necrosis in Mice, Number of animals(mice) with grade 3+ liver necrosis was determined after 48 hours
Mus musculus [7] = species on record: Mus musculus; assay: Tested for 17 animals(mice) and the deaths were observed after the 48 hours due to liver necrosis; format: functional; summary of the method: as §1
Mus musculus [8] = species on record: Mus musculus; assay: Tested for Protection from Acetaminophen-Induced Liver Necrosis in Mice (in 18 animals) and the deaths were observed after the 48 hours due to liver necrosis; format: functional; summary of the method: as §1
Mus musculus [9] = species on record: Mus musculus; assay: Tested for Protection from Acetaminophen-Induced Liver Necrosis in Mice, Number of animals(mice) with liver necrosis was determined after 1 hr; format: functional
Mus musculus [10] = species on record: Mus musculus; assay: Tested for Protection from Acetaminophen-Induced Liver Necrosis in Mice (in 17 animals) and the deaths were observed after the 48 hours due to liver necrosis; format: functional; summary of the method: as §1
[11] = Lethal dose after intraperitoneal administration in mice was determined; format: toxicity, organism-based; conditions: mouse, in vivo, ip
Mus musculus [12] = species on record: Mus musculus; assay: Tested for 10 animals(mice) and the deaths were observed after the 48 hours due to liver necrosis; format: functional; summary of the method: as §1
Mus musculus [13] = species on record: Mus musculus; assay: Tested for Protection from Acetaminophen-Induced Liver Necrosis in Mice, necrosis was determined after 3 hour; format: functional

Structure (SMILES)	No. of animals with liver necrosis (Mus musculus [2])	No. of animals with grade 4+ liver necrosis (Mus musculus [3])	No. of animals with grade 3+ liver necrosis (Mus musculus [6])	also measured
CC(=O)Nc1ccc(O)cc1.CC1N[C@H](C(=O)O)CS1	17	1	–	Deaths (Mus musculus [1]): 1
CC(=O)Nc1ccc(O)cc1.O=C(O)C1CSCN1	1	2	4	Deaths (Mus musculus [4]): 4; No. of animals with grade 2+ liver necrosis (Mus musculus [5]): 1
CC1N[C@H](C(=O)O)CS1 (some centres not stated)	17	–	–	Deaths (Mus musculus [7]): 0
CC(=O)N[C@@H](CS)C(=O)O.CC(=O)Nc1ccc(O)cc1	13	1	1	Deaths (Mus musculus [8]): 1; No. of animals with liver necrosis (Mus musculus [9]): 3
CC(=O)Nc1ccc(O)cc1 [ACETAMINOPHEN]	1	8	7	Deaths (Mus musculus [10]): 11; No. of animals with grade 2+ liver necrosis (Mus musculus [5]): 1
CC(=O)N[C@@H](CS)C(=O)O [ACETYLCYSTEINE]	15	–	–	No. of animals with liver necrosis (Mus musculus [9]): 2; Deaths (Mus musculus [7]): 0
O=C(O)C1CSCN1 (configuration not stated) [TIMONACIC]	9	–	–	LD50 [11]: 164 mg/kg; Deaths (Mus musculus [12]): 3; No. of animals with liver necrosis (Mus musculus [13]): 1
